Our source for the MIC values is ChEMBL document CHEMBL1127395, “Synthesis and antimicrobial activity of novel 3-[(aminopyrimidiniumyl)thio]methyl cephalosporins” (1994).

Structures are written as SMILES. Converted amounts (≈) assume the structure as drawn.

One experiment has as its system Proteus vulgaris. The experiment is described as follows: In vitro minimum inhibitory concentration for Proteus vulgaris (ATCC-6059) by agar dilution method. It counts as functional.
Conditions: not given
In short, it runs like this: (§1)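 Two-fold serial dilutions of each compound dispersed in Mueller-Hinton agar; plates spot-inoculated with 2 μL of standard test strain at 10^7 CFU/mL, incubated 37 °C for 20 h; MIC read as lowest concentration inhibiting growth.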
For orientation: In agar dilution the substance is mixed into plates at graded concentrations.
Compound `C[n+]1c(N)cc(N)nc1SCC1=C(C(=O)[O-])N2C(=O)C(NC(=O)/C(=N\OC(C)(C)C(=O)O)c3cnc(N)s3)C2SC1` (stereo in doubt; 23) returned an MIC of 0.06 µg/mL (≈ 0.0962 µM).

Staying with this experiment, now noted: Proteus vulgaris; read-out: MIC.
With `CN[n+]1c(N)cc(N)nc1SCC1=C(C(=O)[O-])N2C(=O)C(NC(=O)/C(=N\OC(C)(C)C(=O)O)c3cnc(N)s3)C2SC1` (stereo not given), the minimum inhibitory concentration (MIC) turned out to be 0.03 µg/mL (≈ 0.047 µM).

On to `Cc1cccc(C)c1-[n+]1c(N)cc(N)nc1SCC1=C(C(=O)[O-])N2C(=O)C(NC(=O)/C(=N\OC(C)(C)C(=O)O)c3cnc(N)s3)C2SC1` (stereo not given), for which the minimal inhibitory concentration (MIC) was determined as 0.5 µg/mL (≈ 0.7 µM).

The test system of another experiment is Escherichia coli. The experiment is described as follows: In vitro minimum inhibitory concentration for Escherichia coli (ATCC-10536) by agar dilution method. It counts as functional.
Conditions: not given
In short, it runs like this:
as §1
Take `C[n+]1c(N)cc(N)nc1SCC1=C(C(=O)[O-])N2C(=O)C(NC(=O)/C(=N\OC(C)(C)C(=O)O)c3cnc(N)s3)C2SC1` (stereo in doubt; 23): the minimal inhibitory concentration (MIC) was 0.06 µg/mL (≈ 0.0962 µM).

The experiment is the same for the next values; noted with them: Escherichia coli; read-out: MIC.
`CN[n+]1c(N)cc(N)nc1SCC1=C(C(=O)[O-])N2C(=O)C(NC(=O)/C(=N\OC(C)(C)C(=O)O)c3cnc(N)s3)C2SC1` (stereo not given): the MIC was found to be 0.5 µg/mL (≈ 0.783 µM).

As to `Cc1cccc(C)c1-[n+]1c(N)cc(N)nc1SCC1=C(C(=O)[O-])N2C(=O)C(NC(=O)/C(=N\OC(C)(C)C(=O)O)c3cnc(N)s3)C2SC1` (stereo not given), the MIC was found to be 0.5 µg/mL (≈ 0.7 µM).

Another experiment relates to Staphylococcus epidermidis. The experiment is described as follows: In vitro minimum inhibitory concentration for Staphylococcus epidermidis (ATCC-12228) by agar dilution method. It counts as functional.
Conditions: not given
The procedure, abridged: as §1
`C[n+]1c(N)cc(N)nc1SCC1=C(C(=O)[O-])N2C(=O)C(NC(=O)/C(=N\OC(C)(C)C(=O)O)c3cnc(N)s3)C2SC1` (stereo in doubt; 23): the minimal inhibitory concentration (MIC) came out at 2 µg/mL (≈ 3.21 µM).

The experiment is the same for the next values; noted with them: Staphylococcus epidermidis; read-out: MIC.
Take `CN[n+]1c(N)cc(N)nc1SCC1=C(C(=O)[O-])N2C(=O)C(NC(=O)/C(=N\OC(C)(C)C(=O)O)c3cnc(N)s3)C2SC1` (stereo not given): the MIC was found to be 16 µg/mL (≈ 25.1 µM).

For `Cc1cccc(C)c1-[n+]1c(N)cc(N)nc1SCC1=C(C(=O)[O-])N2C(=O)C(NC(=O)/C(=N\OC(C)(C)C(=O)O)c3cnc(N)s3)C2SC1` (stereo not given), the MIC worked out at 2 µg/mL (≈ 2.8 µM).

In a further experiment the test system is Klebsiella aerogenes. The experiment is described as follows: In vitro minimum inhibitory concentration for Enterobacter aerogenes (ATCC-29751) by agar dilution method. It counts as functional.
Conditions: not given
The procedure, abridged: as §1
`C[n+]1c(N)cc(N)nc1SCC1=C(C(=O)[O-])N2C(=O)C(NC(=O)/C(=N\OC(C)(C)C(=O)O)c3cnc(N)s3)C2SC1` (stereo in doubt; 23) had an MIC of 2 µg/mL (≈ 3.21 µM).

The same experiment, now with this note: Klebsiella aerogenes; read-out: MIC.
As for `CN[n+]1c(N)cc(N)nc1SCC1=C(C(=O)[O-])N2C(=O)C(NC(=O)/C(=N\OC(C)(C)C(=O)O)c3cnc(N)s3)C2SC1` (stereo not given), the minimal inhibitory concentration (MIC) was determined as 16 µg/mL (≈ 25.1 µM).

Take `Cc1cccc(C)c1-[n+]1c(N)cc(N)nc1SCC1=C(C(=O)[O-])N2C(=O)C(NC(=O)/C(=N\OC(C)(C)C(=O)O)c3cnc(N)s3)C2SC1` (stereo not given): the MIC worked out at 2 µg/mL (≈ 2.8 µM).

In the next experiment the test system is Citrobacter freundii. The experiment is described as follows: In vitro minimum inhibitory concentration for Citrobacter freundii (ATCC-8090) by agar dilution method. It counts as functional.
Conditions: not given
In short, it runs like this:
as §1
As to `C[n+]1c(N)cc(N)nc1SCC1=C(C(=O)[O-])N2C(=O)C(NC(=O)/C(=N\OC(C)(C)C(=O)O)c3cnc(N)s3)C2SC1` (stereo in doubt; 23), the MIC worked out at 0.13 µg/mL (≈ 0.208 µM).

Still in this experiment, the particulars now being: Citrobacter freundii; read-out: MIC.
In the case of `CN[n+]1c(N)cc(N)nc1SCC1=C(C(=O)[O-])N2C(=O)C(NC(=O)/C(=N\OC(C)(C)C(=O)O)c3cnc(N)s3)C2SC1` (stereo not given), the MIC is 0.5 µg/mL (≈ 0.783 µM).

`Cc1cccc(C)c1-[n+]1c(N)cc(N)nc1SCC1=C(C(=O)[O-])N2C(=O)C(NC(=O)/C(=N\OC(C)(C)C(=O)O)c3cnc(N)s3)C2SC1` (stereo not given): the minimum inhibitory concentration (MIC) is 1 µg/mL (≈ 1.4 µM).

The test system of a further experiment is Pseudomonas aeruginosa. The experiment is described as follows: In vitro minimum inhibitory concentration for Pseudomonas aeruginosa (ATCC 10145) by agar dilution method. The format is functional.
Conditions: not given
In short, it runs like this:
as §1
`CN[n+]1c(N)cc(N)nc1SCC1=C(C(=O)[O-])N2C(=O)C(NC(=O)/C(=N\OC(C)(C)C(=O)O)c3cnc(N)s3)C2SC1` (stereo not given): the lowest concentration to inhibit growth (MIC) was 8 µg/mL (≈ 12.5 µM).

`Cc1cccc(C)c1-[n+]1c(N)cc(N)nc1SCC1=C(C(=O)[O-])N2C(=O)C(NC(=O)/C(=N\OC(C)(C)C(=O)O)c3cnc(N)s3)C2SC1` (stereo not given): inhibition of growth (MIC) required 8 µg/mL (≈ 11.2 µM).

The next experiment deals with Pseudomonas aeruginosa. The experiment is described as follows: In vitro minimum inhibitory concentration for Pseudomonas aeruginosa (ATCC-27853) by agar dilution method. The format is functional.
Conditions: not given
In short, it runs like this:
as §1
For `C[n+]1c(N)cc(N)nc1SCC1=C(C(=O)[O-])N2C(=O)C(NC(=O)/C(=N\OC(C)(C)C(=O)O)c3cnc(N)s3)C2SC1` (stereo in doubt; 23), the MIC amounted to 2 µg/mL (≈ 3.21 µM).

Staying with this experiment, now noted: Pseudomonas aeruginosa; read-out: MIC.
`CN[n+]1c(N)cc(N)nc1SCC1=C(C(=O)[O-])N2C(=O)C(NC(=O)/C(=N\OC(C)(C)C(=O)O)c3cnc(N)s3)C2SC1` (stereo not given): the MIC was 8 µg/mL (≈ 12.5 µM).

On to `Cc1cccc(C)c1-[n+]1c(N)cc(N)nc1SCC1=C(C(=O)[O-])N2C(=O)C(NC(=O)/C(=N\OC(C)(C)C(=O)O)c3cnc(N)s3)C2SC1` (stereo not given), for which the minimum inhibitory concentration (MIC) came out at 4 µg/mL (≈ 5.6 µM).

The subject of the next experiment is Klebsiella pneumoniae. The experiment is described as follows: In vitro minimum inhibitory concentration for Klebsiella pneumoniae (ATCC-10031) by agar dilution method.
Conditions: not given
The format is functional.
`C[n+]1c(N)cc(N)nc1SCC1=C(C(=O)[O-])N2C(=O)C(NC(=O)/C(=N\OC(C)(C)C(=O)O)c3cnc(N)s3)C2SC1` (stereo in doubt; 23) returned a minimal inhibitory concentration (MIC) of 0.06 µg/mL (≈ 0.0962 µM).

The same experiment, now with this note: Klebsiella pneumoniae; read-out: MIC.
Consider `CN[n+]1c(N)cc(N)nc1SCC1=C(C(=O)[O-])N2C(=O)C(NC(=O)/C(=N\OC(C)(C)C(=O)O)c3cnc(N)s3)C2SC1` (stereo not given), for which the MIC turned out to be 0.25 µg/mL (≈ 0.391 µM).

On to `Cc1cccc(C)c1-[n+]1c(N)cc(N)nc1SCC1=C(C(=O)[O-])N2C(=O)C(NC(=O)/C(=N\OC(C)(C)C(=O)O)c3cnc(N)s3)C2SC1` (stereo not given), for which the MIC worked out at 0.25 µg/mL (≈ 0.35 µM).

In the next experiment the test system is Enterobacter cloacae. The experiment is described as follows: In vitro minimum inhibitory concentration for Enterobacter cloacae (ATCC-27508) by agar dilution method. The format is functional.
Conditions: not given
In short, it runs like this: as §1
In turn, `C[n+]1c(N)cc(N)nc1SCC1=C(C(=O)[O-])N2C(=O)C(NC(=O)/C(=N\OC(C)(C)C(=O)O)c3cnc(N)s3)C2SC1` (stereo in doubt; 23) gave a minimal inhibitory concentration (MIC) of 0.06 µg/mL (≈ 0.0962 µM).

Staying with this experiment, now noted: Enterobacter cloacae; read-out: MIC.
`CN[n+]1c(N)cc(N)nc1SCC1=C(C(=O)[O-])N2C(=O)C(NC(=O)/C(=N\OC(C)(C)C(=O)O)c3cnc(N)s3)C2SC1` (stereo not given): the MIC was 0.13 µg/mL (≈ 0.204 µM).

As for `Cc1cccc(C)c1-[n+]1c(N)cc(N)nc1SCC1=C(C(=O)[O-])N2C(=O)C(NC(=O)/C(=N\OC(C)(C)C(=O)O)c3cnc(N)s3)C2SC1` (stereo not given), the MIC is 0.25 µg/mL (≈ 0.35 µM).

For another experiment, the system named is Staphylococcus aureus. The experiment is described as follows: In vitro minimum inhibitory concentration for Staphylococcus aureus (ATCC 6538p) by agar dilution method. The format is functional.
Conditions: not given
The procedure, abridged:
as §1
In turn, `C[n+]1c(N)cc(N)nc1SCC1=C(C(=O)[O-])N2C(=O)C(NC(=O)/C(=N\OC(C)(C)C(=O)O)c3cnc(N)s3)C2SC1` (stereo in doubt; 23) had an MIC of 4 µg/mL (≈ 6.41 µM).

Staying with this experiment, now noted: Staphylococcus aureus, ATCC 6538p; read-out: MIC.
Take `CN[n+]1c(N)cc(N)nc1SCC1=C(C(=O)[O-])N2C(=O)C(NC(=O)/C(=N\OC(C)(C)C(=O)O)c3cnc(N)s3)C2SC1` (stereo not given): the MIC came to 32 µg/mL (≈ 50.1 µM).

Turning to `Cc1cccc(C)c1-[n+]1c(N)cc(N)nc1SCC1=C(C(=O)[O-])N2C(=O)C(NC(=O)/C(=N\OC(C)(C)C(=O)O)c3cnc(N)s3)C2SC1` (stereo not given), the MIC was 4 µg/mL (≈ 5.6 µM).

Another experiment relates to Salmonella typhimurium. The experiment is described as follows: In vitro minimum inhibitory concentration for Salmonella Typhimurium (ATCC-14028) by agar dilution method.
Conditions: not given
The format is functional, Salmonella enterica subsp. enterica serovar Typhimurium. The procedure, abridged: as §1
The compound `C[n+]1c(N)cc(N)nc1SCC1=C(C(=O)[O-])N2C(=O)C(NC(=O)/C(=N\OC(C)(C)C(=O)O)c3cnc(N)s3)C2SC1` (stereo in doubt; 23) yielded an MIC of 0.25 µg/mL (≈ 0.401 µM).

The experiment is the same for the next values; noted with them: Salmonella enterica; read-out: MIC.
Consider `CN[n+]1c(N)cc(N)nc1SCC1=C(C(=O)[O-])N2C(=O)C(NC(=O)/C(=N\OC(C)(C)C(=O)O)c3cnc(N)s3)C2SC1` (stereo not given), for which the MIC came to 1 µg/mL (≈ 1.57 µM).

Consider `Cc1cccc(C)c1-[n+]1c(N)cc(N)nc1SCC1=C(C(=O)[O-])N2C(=O)C(NC(=O)/C(=N\OC(C)(C)C(=O)O)c3cnc(N)s3)C2SC1` (stereo not given), for which the minimal inhibitory concentration (MIC) is 2 µg/mL (≈ 2.8 µM).

The test system of the next experiment is Serratia marcescens. The experiment is described as follows: In vitro minimum inhibitory concentration for Serratia marcescens (ATCC-27117) by agar dilution method. The format is functional.
Conditions: not given
The procedure, abridged: as §1
Consider `C[n+]1c(N)cc(N)nc1SCC1=C(C(=O)[O-])N2C(=O)C(NC(=O)/C(=N\OC(C)(C)C(=O)O)c3cnc(N)s3)C2SC1` (stereo in doubt; 23), for which the minimum inhibitory concentration (MIC) stood at 0.13 µg/mL (≈ 0.208 µM).

Staying with this experiment, now noted: Serratia marcescens; read-out: MIC.
On to `CN[n+]1c(N)cc(N)nc1SCC1=C(C(=O)[O-])N2C(=O)C(NC(=O)/C(=N\OC(C)(C)C(=O)O)c3cnc(N)s3)C2SC1` (stereo not given), for which the MIC was determined as 1 µg/mL (≈ 1.57 µM).

In the case of `Cc1cccc(C)c1-[n+]1c(N)cc(N)nc1SCC1=C(C(=O)[O-])N2C(=O)C(NC(=O)/C(=N\OC(C)(C)C(=O)O)c3cnc(N)s3)C2SC1` (stereo not given), the MIC was determined as 2 µg/mL (≈ 2.8 µM).

The MIC is the least concentration at which growth counts as inhibited.
